Data set [1] deals with T1, Corticotropin-releasing factor receptor 1 (Homo sapiens, UniProt P34998).
T1 sequence (P34998 whole entry): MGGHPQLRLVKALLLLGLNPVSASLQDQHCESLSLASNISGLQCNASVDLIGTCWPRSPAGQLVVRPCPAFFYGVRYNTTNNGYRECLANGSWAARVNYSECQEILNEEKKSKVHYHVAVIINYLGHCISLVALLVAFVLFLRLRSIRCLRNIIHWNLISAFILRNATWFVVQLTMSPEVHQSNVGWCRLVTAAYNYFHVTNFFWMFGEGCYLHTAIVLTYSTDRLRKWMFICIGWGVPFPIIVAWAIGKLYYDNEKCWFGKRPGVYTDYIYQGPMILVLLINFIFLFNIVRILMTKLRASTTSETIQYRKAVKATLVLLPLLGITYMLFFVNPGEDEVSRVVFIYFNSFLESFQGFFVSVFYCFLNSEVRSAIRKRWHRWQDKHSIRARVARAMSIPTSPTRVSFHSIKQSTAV
Put plainly: Inhibition of [125I][Tyr0]-sauvagine binding to human Corticotropin releasing factor receptor 1 expressed in mouse fibroblast Ltk- cells. The data set is classed as cell-based.

In data set [2] the target is Corticotropin releasing factor receptor (Rattus norvegicus, UniProt P47866+P35353). Put plainly: Inhibition of corticotropin releasing factor stimulated cAMP production in rat pituitary assay. The data set is classed as functional, tissue-based, Pituitary gland. (In general: Cyclic AMP is a second messenger, typically raised through Gs and lowered through Gi signalling.)

Data set [3] concerns the target T2, Corticotropin-releasing factor receptor 2 (Homo sapiens, UniProt Q13324).
T2 sequence (Q13324 whole entry): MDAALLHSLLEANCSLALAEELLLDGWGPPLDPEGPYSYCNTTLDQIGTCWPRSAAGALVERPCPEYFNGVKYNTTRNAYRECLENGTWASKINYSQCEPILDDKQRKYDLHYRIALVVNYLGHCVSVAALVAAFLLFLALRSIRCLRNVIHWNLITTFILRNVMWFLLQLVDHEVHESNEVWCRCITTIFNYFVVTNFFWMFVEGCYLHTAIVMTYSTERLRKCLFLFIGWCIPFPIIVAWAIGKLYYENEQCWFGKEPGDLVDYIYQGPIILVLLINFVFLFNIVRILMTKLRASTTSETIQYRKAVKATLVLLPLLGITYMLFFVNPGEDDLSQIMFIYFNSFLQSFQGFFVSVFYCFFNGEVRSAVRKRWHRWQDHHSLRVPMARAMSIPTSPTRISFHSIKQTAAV
Nature of the data set: Binding affinity for human Corticotropin releasing factor receptor 2.

Data set [4] can be described thus: Ratio of compound concentration in brain to that of plasma of rats upon intravenous administration of 1 mg/kg. The settings on record: rat. The arrangement: dose 1 mg/kg, route intravenous. Format: ADME, organism-based. The method in brief:
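Male Sprague-Dawley rats, 3 per time point, received 1 mg/kg iv by tail vein at 2 mL/kg in filtered purified water. Terminal blood and brain were taken at set times for composite sampling. Plasma was acetonitrile-precipitated and half-brains were homogenized in 50:50 acetonitrile/water, then measured by LC-MS/MS (LLOQ 5 ng/mL plasma, 0.5 ng/g brain). Ratio = brain AUC / plasma AUC, noncompartmental.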

The nature of data set [5]: Peak plasma concentration upon oral administration of 2 mg/kg to rats. The settings on record: rat. More on the design: dose 2 mg/kg, route oral. Format: ADME, organism-based. In a few lines:
(§1)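 Male Sprague-Dawley rats were dosed at 1 mg/kg iv via the tail vein and at 2 mg/kg by oral gavage, n = 3 per time point. The dosing solution was in purified water at 2 mL/kg. Terminal plasma was sampled at set times (composite design), acetonitrile-precipitated and analysed by LC-MS/MS (LLOQ 5 ng/mL). Parameters came from noncompartmental analysis.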

Data set [6] can be described thus: Plasma half life in rats upon intravenous administration of 1 mg/kg. More on the design: dose 1 mg/kg, route intravenous. The data set is classed as ADME, organism-based. The note with it: rat. The method in brief: as §1
Data set [7] is described as follows: Area under concentration time curve upon oral administration of 2 mg/kg to rats. The arrangement: dose 2 mg/kg, route oral. The data set is classed as ADME, organism-based. The settings on record: rat, in vivo. The method in brief:
as §1

Data set [8] in a line: Bioavailability upon 2 mg/kg oral administration to rats. The data set is classed as ADME, organism-based. The note with it: rat, in vivo. The method in brief:
as §1

The nature of data set [9]: Time to attain peak plasma concentration upon oral administration of 2 mg/kg to rats. The settings on record: rat. The data set is classed as ADME, organism-based. More on the design: dose 2 mg/kg, route oral. The method in brief: as §1
A short description of data set [10]: Clearance of compound in rats upon intravenous administration of 1 mg/kg. Format: ADME, organism-based. The arrangement: dose 1 mg/kg, route intravenous. The note with it: rat, in vivo. The method in brief:
as §1

Data set [11] can be described thus: Volume of distribution in rats upon intravenous administration of 1 mg/kg. The data set is classed as ADME, organism-based. More on the design: dose 1 mg/kg, route intravenous. The note with it: rat, in vivo, read-out: V. The method in brief: as §1

Consider 34 compounds from ChEMBL document CHEMBL1142705, “Rational design, synthesis, and structure-activity relationships of aryltriazoles as novel corticotropin-releasing factor-1 receptor antagonists” (J Med Chem, 2005).

Where only a bound is given, the exact number is not on record here.

The Ki is the dissociation constant of the complex between target and ligand, obtained from inhibition or displacement. Low readings indicate tighter binding, high ones weaker binding. The IC50 is the concentration at which inhibition is half-maximal. Low readings indicate inhibition by little substance, high ones a need for much substance. A word on the Cmax: it is the peak of the concentration-time curve. One may read the half-life as the time in which the quantity being followed falls by half. Read a high half-life as slow loss. For orientation: AUC means concentration integrated over time. As a reminder, the bioavailability is dose-corrected exposure relative to a reference, in per cent. A low value points to poor availability. Usually Tmax stands for the time from dosing to the highest level. One may read the clearance as a measure of how efficiently the substance is removed, as volume per time. A lower clearance goes with a low capacity for elimination.

On to `CCC[C@@H](c1ccccc1)N(CCC)c1nc(-c2cc(OC)c(OC)cc2Cl)n(C)n1.Cl`, for which the Ki in data set [1] turned out to be 16.3 nM. The IC50 in data set [2] was found to be 240 nM.

Regarding `CCCCC(c1ccccc1)N(CCC)c1nc(-c2ccc(OC)cc2C)n(C)n1` (configuration not stated), the Ki in data set [1] turned out to be 6.9 nM.

Regarding `CCC[C@@H](c1ccccc1)N(CCC)c1nc(-c2ccc(Cl)cc2OC)n(C)n1.Cl`, the affinity in data set [1], expressed as Ki, was 6.3 nM. In data set [2], the IC50 is reported as 91 nM.

Consider `CCCN(c1nc(-c2ccc(Cl)cc2Cl)n(C)n1)C(C1CC1)C1CC1`, for which the Ki in data set [3] was over 10 µM; in [1] it was 9.2 nM. Also, the IC50 in [2] stood at 90 nM.

`CCCN(c1nc(-c2ccc(OC)cc2C)n(C)n1)[C@@H](CC)c1ccc(C(F)(F)F)cc1.Cl` came in with an IC50 in data set [2] of 270 nM.

As to `CCCC(c1ccccc1)N(CCC)c1nc(-c2ccc(Cl)cc2OC)n(C)n1` (configuration not stated), the Ki in data set [1] is 14 nM.

`CCCCC(CC)N(CCC)c1nc(-c2ccc(Cl)cc2OC)n(C)n1` (configuration not stated): the affinity in data set [1], expressed as Ki, was 46 nM.

In [1], `CCCN(c1nc(-c2ccc(Cl)cc2OC)n(C)n1)C(CC)c1ccc(C(F)(F)F)cc1` (configuration not stated) came in with a Ki of 12 nM.

In turn, `CCCC[C@@H](c1ccccc1)N(CCC)c1nc(-c2ccc(OC)cc2C)n(C)n1.Cl` registered a Ki in data set [1] of 5.7 nM. The same compound had an IC50 in data set [2] of 92 nM.

With `CCCC[C@@H](c1ccccc1)N(CCC)c1nc(-c2ccc(Cl)cc2OC)n(C)n1.Cl`, the Ki in [1] amounted to 4 nM. This compound yielded a half-inhibitory concentration (IC50) in [2] of 56 nM.

In turn, `CCCN(CCC)c1nc(-c2ccc(Cl)cc2OC)n(C)n1` returned a Ki in data set [1] of over 10000 nM.

As to `CCCN(c1nc(-c2ccc(Cl)cc2OC)n(C)n1)C(C(C)C)C(C)C`, the affinity in data set [1], expressed as Ki, was 910 nM.

Regarding `CCCN(c1nc(-c2ccc(Cl)cc2OC)n(C)n1)[C@@H](CC)c1ccc(C(F)(F)F)cc1.Cl`, in data set [1], the Ki worked out at 5.2 nM. For the same compound, the IC50 in data set [2] was found to be 120 nM.

For the compound `CCC[C@@H](c1ccccc1)N(CCC)c1nc(-c2ccc(OC)cc2OC)n(C)n1.Cl`, the Ki in data set [1] came to 22 nM. Also, in data set [2], the IC50 is on record as 240 nM.

As to `CCCN(CC1CC1)c1nc(C)nc(Nc2c(Cl)cc(Cl)cc2Cl)c1Cl`, the affinity in [1] corresponds to a Ki of 2 nM.

`CCCC(c1ccccc1)N(CCC)c1nc(-c2ccc(OC)cc2C)n(C)n1` (configuration not stated) yielded a Ki in [1] of 61 nM.

In data set [1], `CCCC[C@H](c1ccccc1)N(CCC)c1nc(-c2ccc(OC)cc2C)n(C)n1` yielded a Ki of 350 nM.

In data set [1], `CCCCC(c1ccc(F)cc1)N(CCC)c1nc(-c2ccc(Cl)cc2OC)n(C)n1` (configuration not stated) showed a Ki of 7.3 nM. In addition, in [4], the Ratio worked out at 20%. In data set [5], the Cmax turned out to be 290 ng/mL. Further, the half-life in data set [6] is 198 min. In data set [7], this compound showed an AUC of 1010 ng·h/mL. For the same compound, the bioavailability in data set [8] was 84%. For the same compound, the Tmax in data set [9] worked out at 30 min. The clearance in data set [10] was determined as 27.7 mL/min/kg. The Vd in data set [11] is 7.8 L/kg.

On to `CCCC[C@@H](c1ccc(F)cc1)N(CCC)c1nc(-c2ccc(Cl)cc2OC)n(C)n1.Cl`, for which, in [1], the Ki was 2.7 nM. Further, the IC50 in data set [2] is recorded as 49 nM.

As for `CCCN(c1nc(-c2ccc(Cl)cc2OC)n(C)n1)C(C)CC` (configuration not stated), the Ki in data set [1] is 690 nM.

Turning to `CCC[C@H](c1ccccc1)N(CCC)c1nc(-c2ccc(OC)cc2C)n(C)n1`, the Ki in data set [1] turned out to be 380 nM.

As to `CCC(c1ccccc1)N(CC)c1nc(-c2ccc(Cl)cc2OC)n(C)n1` (configuration not stated), in data set [1], the affinity corresponds to a Ki of 150 nM.

Consider `CCCN(c1nc(-c2ccc(Cl)cc2OC)n(C)n1)[C@H](CC)c1ccc(C(F)(F)F)cc1`, for which the Ki in data set [1] worked out at 428 nM.

As for `CCCCC(c1ccc(F)cc1)N(CCC)c1nc(-c2ccc(OC)cc2OC)n(C)n1` (configuration not stated), affinity in data set [1] was put at a Ki of 24 nM.

`CCCN(CCC)c1nc(-c2ccc(Cl)cc2Cl)n(C)n1` came in with a Ki in data set [1] of 3400 nM.

`CCCN(c1nc(-c2ccc(Cl)cc2OC)n(C)n1)C(CC)c1ccccc1` (configuration not stated): in data set [1], the Ki was 26 nM.

In data set [1], `CCCCC(CC)N(CCOC)c1nc(-c2ccc(Cl)cc2OC)n(C)n1` (configuration not stated) had a Ki of 280 nM.

Regarding `CCCCC(CC)N(CC1CC1)c1nc(-c2ccc(Cl)cc2OC)n(C)n1` (configuration not stated), the affinity in data set [1] corresponds to a Ki of 440 nM.

In the case of `CCCC(c1ccccc1)N(CCC)c1nc(-c2cc(OC)c(OC)cc2Cl)n(C)n1` (configuration not stated), in data set [1], the affinity corresponds to a Ki of 84 nM.

`CCCC[C@H](c1ccc(F)cc1)N(CCC)c1nc(-c2ccc(Cl)cc2OC)n(C)n1` had a Ki in data set [1] of 46 nM.

On to `CCCN(c1nc(-c2ccc(Cl)cc2Cl)nn1C)C(C1CC1)C1CC1`, for which the Ki in data set [1] is over 10000 nM.

As to `CCCC(c1ccccc1)N(CCC)c1nc(-c2ccc(OC)cc2OC)n(C)n1` (configuration not stated), in data set [1], the affinity, expressed as Ki, was 120 nM.

As to `CCCN(c1nc(-c2ccc(Cl)cc2OC)n(C)n1)C(C1CC1)C1CC1`, in data set [1], the Ki amounted to 28 nM.

`CCC[C@@H](c1ccccc1)N(CCC)c1nc(-c2ccc(OC)cc2C)n(C)n1.Cl`: affinity in data set [1] was put at a Ki of 9 nM. Further, in [2], the IC50 is 120 nM.
